Measured values from article PMC4548726 (Diabetes, Metabolic Syndrome and Obesity: Targets and …, 2015).

Legend:
[1] = system: diabetic NSG RIP-DTR mice engrafted with human islets; assay type: in vivo, mouse; settings: Donor 5 study; low dose 50 µg/kg sc twice daily
[2] = system: diabetic NSG RIP-DTR mice engrafted with human islets; assay: Body weight of human islet-engrafted mice; assay type: in vivo, mouse; settings: 50, 150, 500 µg/kg sc twice daily
Outline: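 Male NSG RIP-DTR mice, 8–12 weeks old, made diabetic by diphtheria toxin ablation of mouse beta cells and engrafted with a marginal mass of human islets from a single donor. Randomized into four groups: vehicle or test compound at 50, 150 or 500 µg/kg/injection, given sc twice daily until removal of the graft-bearing kidney at ~4 weeks post-transplant. Body weights followed over the study.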

[3] = system: human islets engrafted in NSG RIP-DTR mice; assay: Plasma human insulin; assay type: in vivo, mouse; settings: 2 weeks post-transplant
[4] = system: diabetic NSG RIP-DTR mice engrafted with human islets; assay: Glucose tolerance test; assay type: in vivo, mouse; settings: for GTT vs controls: Donor 3 study
Outline: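 Human islet-engrafted diabetic NSG RIP-DTR mice on twice-daily sc vehicle or test compound were fasted 5–6 hours. Glucose (2.0 g/kg body weight) was injected ip, and blood glucose was measured afterwards.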

[5] = system: human beta cells in islet grafts; assay: TUNEL assay of human beta-cell apoptosis in recovered islet grafts; assay type: in vivo
Outline: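 Recovered human islet grafts were taken on days 29, 32 and 21 for the Donor 3, 4 and 5 studies, at the end of twice-daily sc dosing. Sections were co-stained for insulin and TUNEL-labelled following the kit instructions. Cells were visualized by fluorescence microscopy and counted, and results expressed as percent TUNEL-positive beta cells.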

[6] = system: human beta and alpha cells in islet grafts; assay: Total beta- and alpha-cell counts in human islet grafts; assay type: in vivo; settings: Donor 5 study
Outline: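 After twice-daily sc dosing, the graft-bearing kidney was removed. For the Donor 5 study, grafts were recovered on day 21. Whole-section images were taken from the outer graft edge with a motorized-stage fluorescence microscope and stitched, and total insulin+ and glucagon+ cells were counted.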

[7] = system: INS-1 rat pancreatic beta-cell line; settings: in vitro; cited from earlier work
patients with T2D = settings: cited from earlier work
[8] = high dose 500 µg/kg sc twice daily
[9] = low dose 50 µg/kg sc twice daily, n=3 or 4
[10] = medium dose 150 µg/kg sc twice daily

lixisenatide
blood glucose [1]: ~ 400 mg/dL | body weight change between transplant and nephrectomy ([2]; Donor 1 study): all mice lost significant weight between the time of transplant and nephrectomy, except the medium-dose group | body weight change between transplant and nephrectomy ([2]; Donor 3 and 4 studies): no significant change in body weight | stimulation index (ratio of stimulated to fasting human insulin) vs control ([3]; high dose 500 µg/kg, Donor 3 and 4 studies): significantly increased compared to controls | stimulation index (ratio of stimulated to fasting human insulin) vs control ([3]; medium dose 150 µg/kg, Donor 1, 3 and 4 studies): significantly increased compared to controls | GTT vs controls ([4]; high dose 500 µg/kg (P<0.05)): significant differences from controls | GTT vs controls ([4]; medium dose 150 µg/kg (P<0.01)): significant differences from controls | GTT vs control group ([4]; Donor 4 study, low dose 50 µg/kg (P<0.05)): significant differences from the control group | average percent beta-cell apoptosis at the end of each study ([5]; TUNEL-positive beta cells, control and lixisenatide groups, Donors 3, 4, 5): < 1% | beta-cell apoptosis (TUNEL) vs control ([5]; grafts recovered days 29, 32, 21 (Donors 3, 4, 5), all dose groups): no significant differences in beta-cell apoptosis | numbers of alpha cells in islet graft relative to control group [6, 8]: approximately threefold higher | numbers of beta cells in islet graft relative to control group [6, 8]: approximately threefold higher | alpha-cell counts in islet graft relative to control group [6, 9]: approximately twofold higher | beta-cell counts in islet graft relative to control group [6, 9]: approximately twofold higher | numbers of alpha cells in islet graft relative to control group [6, 10]: approximately threefold higher | numbers of beta cells in islet graft relative to control group [6, 10]: approximately threefold higher | lipid- and cytokine-induced apoptosis [7]: protect against lipid- and cytokine-induced apoptosis | reduction in postprandial plasma glucose vs placebo (patients with T2D; T2D patients insufficiently controlled on metformin): significantly greater reduction in postprandial plasma glucose | glycemic control (postprandial and fasting glucose levels) (patients with T2D; patients with T2D, once-daily administration): improved glycemic control by decreasing both postprandial and fasting glucose levels
